SMILES strings stand for the structures.

Assay [1] in a line: Inhibition of p70S6K ATP Loop labeling site harbouring GGYGKVFQVR in human A-375 cells at 5 uM by KiNativ Profiling analysis relative to control. The note with it: condition cancer.
Assay [2] addresses Ribosomal protein S6 kinase alpha-2 (Homo sapiens) (UniProt Q15349). The assay can be described thus: Inhibition of RSK3 Protein Kinase Domain in human A-375 cells at 0.5 uM by KiNativ Profiling analysis relative to control. In kind it is cell-based. In outline: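 Live A375 melanoma cells treated with compound at 5 or 0.5 μM, then lysed. Lysate kinases were labeled with a lysine-reactive ATP or ADP-biotin probe. Inhibition was read as protection of labeling sites from the probe.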

Assay [3] addresses Mitogen-activated protein kinase kinase kinase 1 (Homo sapiens) (UniProt Q13233). The assay can be described thus: Inhibition of MAP3K1 Lys2 labeling site in human A-375 cells at 0.05 uM by KiNativ Profiling analysis relative to control. In kind it is cell-based.
Assay [4] concerns the target TRAF2 and NCK-interacting protein kinase (Homo sapiens) (UniProt Q9UKE5). The assay can be described thus: Inhibition of ZC2/TNIK Lys2 labeling site in human A-375 cells at 0.05 uM by KiNativ Profiling analysis relative to control. In kind it is cell-based.
Assay [5] addresses T1, Inhibitor of nuclear factor kappa-B kinase subunit alpha (Homo sapiens) (UniProt O15111).
T1 sequence (whole entry): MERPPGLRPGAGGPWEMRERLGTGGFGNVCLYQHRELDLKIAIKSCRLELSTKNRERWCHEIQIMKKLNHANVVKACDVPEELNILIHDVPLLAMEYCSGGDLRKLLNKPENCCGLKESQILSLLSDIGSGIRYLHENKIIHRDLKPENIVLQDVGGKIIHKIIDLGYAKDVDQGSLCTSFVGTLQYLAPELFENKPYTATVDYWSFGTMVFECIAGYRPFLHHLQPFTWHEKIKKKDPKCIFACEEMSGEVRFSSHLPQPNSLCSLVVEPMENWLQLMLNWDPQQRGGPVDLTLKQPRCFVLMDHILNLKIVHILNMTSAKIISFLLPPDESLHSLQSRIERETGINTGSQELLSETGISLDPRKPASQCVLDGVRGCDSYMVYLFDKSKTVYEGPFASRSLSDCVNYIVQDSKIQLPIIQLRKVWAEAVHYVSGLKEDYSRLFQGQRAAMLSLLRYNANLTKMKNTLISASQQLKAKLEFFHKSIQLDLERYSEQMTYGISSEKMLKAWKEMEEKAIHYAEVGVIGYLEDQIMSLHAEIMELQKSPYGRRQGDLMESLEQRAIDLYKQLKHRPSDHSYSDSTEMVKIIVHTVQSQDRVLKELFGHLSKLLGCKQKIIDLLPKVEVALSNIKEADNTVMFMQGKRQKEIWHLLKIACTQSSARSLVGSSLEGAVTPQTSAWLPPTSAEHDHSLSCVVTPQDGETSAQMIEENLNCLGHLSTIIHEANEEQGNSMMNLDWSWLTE
The assay is described as follows: Inhibition of IKKa Lys2 labeling site in human A-375 cells at 0.5 uM by KiNativ Profiling analysis relative to control. Format: cell-based.

Assay [6] deals with T2, Mitogen-activated protein kinase kinase kinase 3 (Homo sapiens) (UniProt Q99759).
T2 sequence (whole entry): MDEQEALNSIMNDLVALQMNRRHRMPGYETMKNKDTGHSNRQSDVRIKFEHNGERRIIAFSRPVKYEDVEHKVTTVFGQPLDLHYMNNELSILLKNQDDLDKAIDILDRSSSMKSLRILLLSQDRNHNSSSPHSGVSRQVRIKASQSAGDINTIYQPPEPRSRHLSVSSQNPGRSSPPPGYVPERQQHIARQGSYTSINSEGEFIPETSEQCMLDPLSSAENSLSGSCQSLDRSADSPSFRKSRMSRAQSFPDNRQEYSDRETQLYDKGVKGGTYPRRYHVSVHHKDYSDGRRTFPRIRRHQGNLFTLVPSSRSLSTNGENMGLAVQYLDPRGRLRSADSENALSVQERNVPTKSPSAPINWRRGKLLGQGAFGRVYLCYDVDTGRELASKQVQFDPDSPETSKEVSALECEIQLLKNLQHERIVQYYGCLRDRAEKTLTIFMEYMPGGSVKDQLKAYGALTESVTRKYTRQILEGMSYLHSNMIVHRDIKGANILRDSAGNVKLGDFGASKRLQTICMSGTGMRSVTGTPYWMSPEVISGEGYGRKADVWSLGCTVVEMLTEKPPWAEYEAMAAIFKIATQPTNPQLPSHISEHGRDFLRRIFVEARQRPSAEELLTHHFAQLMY
The assay can be described thus: Inhibition of MAP3K3 Lys2 labeling site in human A-375 cells at 5 uM by KiNativ Profiling analysis relative to control. In kind it is cell-based.

Assay [7] addresses T3, Mitogen-activated protein kinase kinase kinase 2 (Homo sapiens) (UniProt Q9Y2U5).
T3 sequence (whole entry): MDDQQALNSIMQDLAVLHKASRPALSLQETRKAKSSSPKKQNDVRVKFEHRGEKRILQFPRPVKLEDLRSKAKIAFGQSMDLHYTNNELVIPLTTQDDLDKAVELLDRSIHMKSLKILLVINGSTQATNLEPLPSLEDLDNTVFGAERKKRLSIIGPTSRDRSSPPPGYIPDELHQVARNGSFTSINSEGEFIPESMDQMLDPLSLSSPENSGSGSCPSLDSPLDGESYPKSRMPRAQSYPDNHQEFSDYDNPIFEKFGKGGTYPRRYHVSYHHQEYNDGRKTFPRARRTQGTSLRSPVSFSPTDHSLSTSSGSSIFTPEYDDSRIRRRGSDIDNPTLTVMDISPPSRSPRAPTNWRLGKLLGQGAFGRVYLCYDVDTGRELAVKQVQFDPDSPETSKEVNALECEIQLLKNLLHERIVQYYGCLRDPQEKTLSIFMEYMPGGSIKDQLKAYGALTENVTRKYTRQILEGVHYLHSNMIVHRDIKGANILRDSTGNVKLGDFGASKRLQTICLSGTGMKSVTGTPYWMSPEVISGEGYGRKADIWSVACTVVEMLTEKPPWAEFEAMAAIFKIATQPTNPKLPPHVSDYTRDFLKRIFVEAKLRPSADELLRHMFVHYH
The assay can be described thus: Inhibition of MAP3K2 Lys1 labeling site harbouring VYLCYDVDTGRELAVKQVQFDPDSPETSKEVNALECEIQLLK in human A-375 cells at 0.05 uM by KiNativ Profiling analysis relative to control. Format: cell-based.

The target in assay [8] is RAC-beta serine/threonine-protein kinase (Homo sapiens) (UniProt P31751). The assay can be described thus: Inhibition of AKT2 ATP Loop labeling site in human A-375 cells at 0.05 uM by KiNativ Profiling analysis relative to control. In kind it is cell-based.
The target of assay [9] is Epidermal growth factor receptor (Homo sapiens) (UniProt P00533). The assay can be described thus: Inhibition of EGFR Lys1 labeling site in human A-375 cells at 0.5 uM by KiNativ Profiling analysis relative to control. Format: cell-based. The method in brief:
(§1)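 Live A375 melanoma cells were treated with compound at 0.5 or 5 μM, then lysed. Lysates were labeled with a lysine-reactive ATP or ADP-biotin probe. The read-out was protection of each kinase probe-labeling site from labeling, relative to control.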

In assay [10] the target is DNA-PK/Ku70/Ku85 (Homo sapiens) (UniProt P78527+P12956+P13010). The assay is described as follows: Inhibition of DNAPK ATP labeling site harbouring KGGSWIQEINVAEK in human A-375 cells at 0.5 uM by KiNativ Profiling analysis relative to control. Format: cell-based. In outline:
as §1

Sequence of TRAF2 and NCK-interacting protein kinase (Homo sapiens) (Q9UKE5 whole entry, looked up): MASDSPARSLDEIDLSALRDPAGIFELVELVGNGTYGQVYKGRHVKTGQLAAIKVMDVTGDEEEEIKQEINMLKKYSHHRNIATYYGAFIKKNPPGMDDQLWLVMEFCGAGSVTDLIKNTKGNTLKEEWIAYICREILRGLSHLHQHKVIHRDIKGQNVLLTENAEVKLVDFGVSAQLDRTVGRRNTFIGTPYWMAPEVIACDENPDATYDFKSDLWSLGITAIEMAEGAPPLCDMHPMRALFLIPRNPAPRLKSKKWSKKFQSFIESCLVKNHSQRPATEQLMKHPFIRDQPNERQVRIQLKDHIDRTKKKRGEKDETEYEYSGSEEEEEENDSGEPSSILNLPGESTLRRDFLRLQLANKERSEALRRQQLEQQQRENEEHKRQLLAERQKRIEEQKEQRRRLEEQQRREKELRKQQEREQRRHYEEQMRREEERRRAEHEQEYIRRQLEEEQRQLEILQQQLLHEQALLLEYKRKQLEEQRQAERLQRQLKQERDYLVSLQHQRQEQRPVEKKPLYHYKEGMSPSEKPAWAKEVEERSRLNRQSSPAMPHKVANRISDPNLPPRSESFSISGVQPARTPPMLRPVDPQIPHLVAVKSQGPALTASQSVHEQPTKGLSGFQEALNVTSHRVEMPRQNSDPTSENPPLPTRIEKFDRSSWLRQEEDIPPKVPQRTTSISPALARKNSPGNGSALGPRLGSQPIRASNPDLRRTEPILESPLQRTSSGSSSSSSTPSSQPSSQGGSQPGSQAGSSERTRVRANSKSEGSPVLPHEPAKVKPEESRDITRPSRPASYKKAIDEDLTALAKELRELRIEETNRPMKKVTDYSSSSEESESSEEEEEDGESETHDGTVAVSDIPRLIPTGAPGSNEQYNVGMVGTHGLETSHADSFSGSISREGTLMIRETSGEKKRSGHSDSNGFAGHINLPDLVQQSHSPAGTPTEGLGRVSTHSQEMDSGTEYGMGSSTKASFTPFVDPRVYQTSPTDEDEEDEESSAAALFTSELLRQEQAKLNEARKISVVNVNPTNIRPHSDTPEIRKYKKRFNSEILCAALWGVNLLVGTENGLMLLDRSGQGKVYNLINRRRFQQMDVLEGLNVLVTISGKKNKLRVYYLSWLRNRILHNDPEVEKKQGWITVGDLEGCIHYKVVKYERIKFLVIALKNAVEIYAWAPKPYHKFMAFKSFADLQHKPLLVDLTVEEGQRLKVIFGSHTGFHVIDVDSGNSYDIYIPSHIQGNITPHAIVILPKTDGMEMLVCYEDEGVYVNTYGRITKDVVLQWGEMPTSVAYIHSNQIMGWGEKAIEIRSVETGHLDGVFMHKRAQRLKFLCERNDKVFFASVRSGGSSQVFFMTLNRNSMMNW
Sequence of Ribosomal protein S6 kinase alpha-2 (Homo sapiens) (Q15349 whole entry, the tested form may be a part): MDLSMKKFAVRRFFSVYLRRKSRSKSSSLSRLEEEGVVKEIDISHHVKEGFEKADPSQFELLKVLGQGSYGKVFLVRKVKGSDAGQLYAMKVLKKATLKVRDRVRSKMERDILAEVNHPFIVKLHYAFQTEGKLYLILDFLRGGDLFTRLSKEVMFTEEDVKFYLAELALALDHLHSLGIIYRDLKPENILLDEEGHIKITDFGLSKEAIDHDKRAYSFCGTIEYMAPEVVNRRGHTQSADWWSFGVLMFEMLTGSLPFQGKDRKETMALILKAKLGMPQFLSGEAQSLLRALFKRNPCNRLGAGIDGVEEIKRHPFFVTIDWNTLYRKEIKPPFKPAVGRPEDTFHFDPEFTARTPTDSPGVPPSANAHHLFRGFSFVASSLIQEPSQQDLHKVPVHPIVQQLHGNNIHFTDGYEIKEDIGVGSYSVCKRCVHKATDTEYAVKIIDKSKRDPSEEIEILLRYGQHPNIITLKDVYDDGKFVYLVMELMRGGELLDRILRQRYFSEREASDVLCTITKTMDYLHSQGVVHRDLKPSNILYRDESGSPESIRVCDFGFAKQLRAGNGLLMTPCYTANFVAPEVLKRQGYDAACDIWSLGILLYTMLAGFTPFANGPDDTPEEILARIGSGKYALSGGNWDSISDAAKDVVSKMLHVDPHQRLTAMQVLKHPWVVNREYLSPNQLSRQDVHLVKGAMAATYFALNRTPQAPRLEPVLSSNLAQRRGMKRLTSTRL
Sequence of Mitogen-activated protein kinase kinase kinase 1 (Homo sapiens) (Q13233 whole entry): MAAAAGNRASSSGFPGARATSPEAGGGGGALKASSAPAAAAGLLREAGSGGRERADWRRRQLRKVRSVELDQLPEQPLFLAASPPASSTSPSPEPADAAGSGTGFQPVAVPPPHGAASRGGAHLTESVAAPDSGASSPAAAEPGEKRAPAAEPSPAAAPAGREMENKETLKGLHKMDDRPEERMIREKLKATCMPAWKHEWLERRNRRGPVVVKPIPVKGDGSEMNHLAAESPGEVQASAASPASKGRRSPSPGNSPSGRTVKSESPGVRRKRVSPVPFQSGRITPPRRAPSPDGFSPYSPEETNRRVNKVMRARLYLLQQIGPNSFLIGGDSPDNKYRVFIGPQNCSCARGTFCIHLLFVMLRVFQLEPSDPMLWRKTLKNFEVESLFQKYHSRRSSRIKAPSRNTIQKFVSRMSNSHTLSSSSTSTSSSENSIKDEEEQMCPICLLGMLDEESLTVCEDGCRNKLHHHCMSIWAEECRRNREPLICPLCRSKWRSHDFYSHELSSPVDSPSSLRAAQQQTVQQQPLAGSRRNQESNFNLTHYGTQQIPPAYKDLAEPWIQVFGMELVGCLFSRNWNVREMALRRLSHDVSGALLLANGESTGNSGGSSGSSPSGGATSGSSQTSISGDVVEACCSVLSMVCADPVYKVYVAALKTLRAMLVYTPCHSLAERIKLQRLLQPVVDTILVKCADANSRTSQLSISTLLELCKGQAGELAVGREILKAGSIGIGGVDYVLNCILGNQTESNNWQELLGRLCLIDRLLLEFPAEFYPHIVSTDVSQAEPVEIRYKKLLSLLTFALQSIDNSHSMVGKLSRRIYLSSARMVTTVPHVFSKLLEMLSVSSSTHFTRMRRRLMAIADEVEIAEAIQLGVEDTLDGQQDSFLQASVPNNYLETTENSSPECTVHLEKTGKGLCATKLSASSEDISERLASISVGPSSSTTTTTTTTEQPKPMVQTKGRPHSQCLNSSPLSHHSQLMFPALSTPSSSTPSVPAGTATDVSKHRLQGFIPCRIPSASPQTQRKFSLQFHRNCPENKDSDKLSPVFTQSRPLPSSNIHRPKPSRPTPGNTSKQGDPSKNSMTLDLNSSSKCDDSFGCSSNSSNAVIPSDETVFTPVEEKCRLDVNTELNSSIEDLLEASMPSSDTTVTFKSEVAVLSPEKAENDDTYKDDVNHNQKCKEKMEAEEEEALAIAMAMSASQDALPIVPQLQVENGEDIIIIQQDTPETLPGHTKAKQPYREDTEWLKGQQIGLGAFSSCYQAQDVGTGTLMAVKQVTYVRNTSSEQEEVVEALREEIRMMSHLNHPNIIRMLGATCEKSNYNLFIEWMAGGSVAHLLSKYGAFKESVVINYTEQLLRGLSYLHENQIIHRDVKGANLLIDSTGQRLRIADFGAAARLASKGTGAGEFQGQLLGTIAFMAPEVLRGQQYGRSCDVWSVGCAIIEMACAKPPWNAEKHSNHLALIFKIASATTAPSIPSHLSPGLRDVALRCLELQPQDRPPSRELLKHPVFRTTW
Sequence of Epidermal growth factor receptor (Homo sapiens) (P00533 whole entry): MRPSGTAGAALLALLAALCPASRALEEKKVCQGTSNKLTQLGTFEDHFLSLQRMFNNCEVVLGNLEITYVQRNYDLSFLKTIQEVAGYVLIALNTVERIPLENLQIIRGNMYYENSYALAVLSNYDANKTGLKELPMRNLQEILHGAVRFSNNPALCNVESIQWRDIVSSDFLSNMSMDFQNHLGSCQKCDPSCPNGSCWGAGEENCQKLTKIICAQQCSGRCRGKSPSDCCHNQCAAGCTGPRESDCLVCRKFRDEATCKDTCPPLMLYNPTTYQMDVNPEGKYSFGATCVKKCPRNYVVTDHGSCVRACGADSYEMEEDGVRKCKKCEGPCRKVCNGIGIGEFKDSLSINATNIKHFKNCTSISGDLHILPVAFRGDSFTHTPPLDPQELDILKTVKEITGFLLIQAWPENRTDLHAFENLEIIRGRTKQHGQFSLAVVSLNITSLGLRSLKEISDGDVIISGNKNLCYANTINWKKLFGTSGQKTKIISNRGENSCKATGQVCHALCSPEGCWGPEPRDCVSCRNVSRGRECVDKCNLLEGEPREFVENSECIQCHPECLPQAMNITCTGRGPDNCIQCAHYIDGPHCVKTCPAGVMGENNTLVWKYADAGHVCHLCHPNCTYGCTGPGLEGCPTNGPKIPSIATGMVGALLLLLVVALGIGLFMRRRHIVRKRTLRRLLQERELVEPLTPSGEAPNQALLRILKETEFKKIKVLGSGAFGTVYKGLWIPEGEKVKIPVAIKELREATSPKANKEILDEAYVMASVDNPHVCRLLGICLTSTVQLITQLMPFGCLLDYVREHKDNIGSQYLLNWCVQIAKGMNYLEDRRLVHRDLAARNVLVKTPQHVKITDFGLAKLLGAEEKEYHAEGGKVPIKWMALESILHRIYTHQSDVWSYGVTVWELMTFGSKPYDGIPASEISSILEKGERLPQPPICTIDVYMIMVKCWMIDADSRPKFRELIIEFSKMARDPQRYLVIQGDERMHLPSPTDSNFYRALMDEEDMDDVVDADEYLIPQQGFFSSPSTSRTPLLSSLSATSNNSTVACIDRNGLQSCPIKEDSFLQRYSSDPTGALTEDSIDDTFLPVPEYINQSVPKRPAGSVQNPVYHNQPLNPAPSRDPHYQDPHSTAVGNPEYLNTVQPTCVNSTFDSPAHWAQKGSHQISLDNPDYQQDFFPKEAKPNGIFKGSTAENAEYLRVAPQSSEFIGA

What is called inhibition is the relative decrease from the control value, in per cent. `CCN1CCN(Cc2ccc(NC(=O)c3ccc(C)c(/C=C/c4cnc5[nH]ccc5c4OC)c3)cc2C(F)(F)F)CC1`: the inhibition at 5 µM in assay [1] is -8%. For the same compound, the inhibition in [2] came out at 3.2%; in [3], 23.1%; in assay [4], 19.5%; in assay [5] it was 13.3%; in [6], 11.8%; in [7] it was 1.5%. Further, the figures for the inhibition in assay [8], in assay [9] and in assay [10] were 20.9%, 0.4% and 17.8%, respectively.
Turning to `CCN1CCN(Cc2ccc(NC(=O)c3ccc(C)c(Oc4ccnc5[nH]ccc45)c3)cc2C(F)(F)F)CC1`, the inhibition at 5 µM in [1] was determined as 14.7%. Moreover, the inhibition is 0.9% in [2]; 16.8% in assay [3]; 32.6% in assay [4]; 33.4% in assay [5]; -4.8% in assay [6]; -3.7% in [7]. Besides, the inhibition in [8] was -3.9%; in assay [9], -8.8%; in assay [10], 34%.

Source of the values: ChEMBL document CHEMBL5696442, “Discovery of type II inhibitors of TGFβ-activated kinase 1 (TAK1) and mitogen-activated protein kinase kinase kinase kinase 2 (MAP4K2)” (J Med Chem, 2015).
